The target in series [1] is T1, Focal adhesion kinase 1 (Homo sapiens, UniProt Q05397). Kind of series: Inhibition of FAK phosphorylation in EGF-stimulated human MDA231 cells using [gamma32P]ATP as substrate at 50 uM after 2 hrs by scintillation counting. The class given is cell-based. The gist of the method: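 MDA231 cells serum-starved overnight, treated with compound for 2 h, then stimulated with 20 ng/mL EGF for 30 min. Lysates immunoprecipitated with polyclonal anti-FAK. The immunocomplex was assayed in Hepes/MgCl2/MnCl2 buffer with 3 μCi/nmol [γ-32P]-ATP. Reactions stopped by boiling in SDS sample buffer. Bands excised after SDS-PAGE and counted by scintillation. Figure legend gives N = 4.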
Target sequence in this assay (Q05397 2-1052 limits assumed): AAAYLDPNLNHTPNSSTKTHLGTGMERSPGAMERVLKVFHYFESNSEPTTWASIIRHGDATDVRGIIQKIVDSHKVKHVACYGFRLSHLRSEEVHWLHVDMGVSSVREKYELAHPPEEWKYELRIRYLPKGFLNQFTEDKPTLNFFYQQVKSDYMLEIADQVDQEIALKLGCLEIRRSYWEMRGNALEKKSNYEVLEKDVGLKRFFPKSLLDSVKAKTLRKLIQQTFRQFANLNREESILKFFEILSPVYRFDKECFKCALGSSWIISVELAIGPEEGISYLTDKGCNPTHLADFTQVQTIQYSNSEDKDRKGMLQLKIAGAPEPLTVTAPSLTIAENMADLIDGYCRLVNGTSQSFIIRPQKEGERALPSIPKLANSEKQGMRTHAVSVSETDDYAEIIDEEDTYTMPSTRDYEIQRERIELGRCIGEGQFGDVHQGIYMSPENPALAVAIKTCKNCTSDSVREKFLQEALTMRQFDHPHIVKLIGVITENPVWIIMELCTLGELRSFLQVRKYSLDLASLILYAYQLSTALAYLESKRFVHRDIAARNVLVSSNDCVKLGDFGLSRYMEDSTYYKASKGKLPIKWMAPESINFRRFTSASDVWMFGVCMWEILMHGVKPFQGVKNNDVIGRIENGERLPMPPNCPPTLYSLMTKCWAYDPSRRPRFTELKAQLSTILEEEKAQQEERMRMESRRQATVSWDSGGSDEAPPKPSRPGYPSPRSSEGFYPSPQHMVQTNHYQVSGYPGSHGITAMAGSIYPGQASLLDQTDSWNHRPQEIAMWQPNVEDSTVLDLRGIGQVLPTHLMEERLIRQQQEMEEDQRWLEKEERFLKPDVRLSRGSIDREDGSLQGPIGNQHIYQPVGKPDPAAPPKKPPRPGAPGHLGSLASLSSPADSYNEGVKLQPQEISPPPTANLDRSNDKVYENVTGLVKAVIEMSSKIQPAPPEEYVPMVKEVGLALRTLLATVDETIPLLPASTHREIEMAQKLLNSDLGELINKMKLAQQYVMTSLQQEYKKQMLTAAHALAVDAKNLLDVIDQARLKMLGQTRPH

The target in series [2] is Tyrosine-protein kinase Yes (Homo sapiens) (UniProt P07947). Kind of series: Inhibition of YES1 at 1 uM.
The next series has as its system Cancer cell lines. Kind of series: Antitumor activity against human MDA231 cells xenografted in SCID mouse assessed as inhibition of lung metastases of cancer cells at 60 mg/kg, ip administered 3 times a week for a total of 9 doses measured on day 40 by stereomicroscopic analysis. The arrangement: dose 60 mg/kg. The series is classed as functional, organism-based. The essentials: (§1)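 Female SCID mice, 6 per group, given 1.5 million MDA-231-M2 cells into the mammary fat pad. Once tumours were palpable, vehicle or compound was given at 60 mg/kg IP 3 times weekly for 9 injections. Mice sacrificed on day 40. Lungs fixed in 10% Bouin's and surface metastases counted by stereomicroscope. Primary tumour volume also recorded. Groups compared to vehicle by unpaired Student t test.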

Series [3] has as its system Mus musculus. Kind of series: Apparent toxicity in SCID mouse xenografted with human MDA231 cells at 60 mg/kg, ip administered 3 times a week for a total of 9 doses. The series is classed as organism-based. The arrangement: dose 60 mg/kg, route intraperitoneal. As to conditions: in vivo. Background: Xenograft models place foreign cells or tissue in a host animal.
Series [4] has as its system Mus musculus. Kind of series: Toxicity in SCID mouse xenografted with human MDA231 cells assessed as body weight loss at 60 mg/kg, ip administered 3 times a week for a total of 9 doses. The series is classed as organism-based. The arrangement: dose 60 mg/kg, route intraperitoneal. As to conditions: in vivo.
The subject of series [5] is MDA-MB-231. Kind of series: Antiangiogenic activity in human MDA231 cells assessed as inhibition of cell migration at 10 uM after 12 to 24 hrs by wound healing migration assay. The series is classed as functional, cell-based. The gist of the method:
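MDA-231 cells grown on coverslips for 24 h, wounded by scraping with a micropipette tip, washed, then kept in fresh medium at 37 °C with compound at 10 μM final or DMSO. Photographed at 12 and 24 h. Remaining wound area measured. DMSO set to 0% inhibition. Mean ± SD of five independent experiments.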

In series [6] the test system is MDA-MB-231. Kind of series: Antitumor activity against human MDA231 cells xenografted in SCID mouse assessed as tumor growth inhibition at 60 mg/kg, ip administered 3 times a week for a total of 9 doses measured on day 40. The series is classed as functional, organism-based. Also on record: dose 60 mg/kg. The essentials:
as §1

Series [7] relates to MDA-MB-231. Kind of series: Antiinvasive activity in human MDA231 cells at 10 uM after 48 hrs by Matrigel matrix assay. The series is classed as functional. The essentials: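 Serum-starved MDA-231 cells (30,000) placed with or without compound (10 μM) in the upper compartment of 8-µm Matrigel-coated Boyden chambers. Lower compartment held DMEM 0.2% BSA with 10% serum. Invasion ran 48 h, then invaded cells were fixed, stained and counted under a 40× objective. DMSO normalized to 0% inhibition. Mean ± SD, five experiments.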

In series [8] the target is Tyrosine-protein kinase receptor Tie-1 (Homo sapiens) (UniProt P35590). Kind of series: Inhibition of TIE1 at 1 uM.
Series [9] addresses RAC-alpha serine/threonine-protein kinase (Homo sapiens, UniProt P31749). Kind of series: Inhibition of AKT-1.
Series [10] addresses T1, Focal adhesion kinase 1. Kind of series: Inhibition of human recombinant full-length FAK using ATP and Poly Glu:Tyr as substrate after 4 hrs by luminescence analysis. The essentials:
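Human recombinant full-length FAK incubated 4 h at room temperature in kinase buffer with ATP and Poly Glu:Tyr substrate, with or without compound at various concentrations.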
Target sequence in this assay (Q05397 whole entry): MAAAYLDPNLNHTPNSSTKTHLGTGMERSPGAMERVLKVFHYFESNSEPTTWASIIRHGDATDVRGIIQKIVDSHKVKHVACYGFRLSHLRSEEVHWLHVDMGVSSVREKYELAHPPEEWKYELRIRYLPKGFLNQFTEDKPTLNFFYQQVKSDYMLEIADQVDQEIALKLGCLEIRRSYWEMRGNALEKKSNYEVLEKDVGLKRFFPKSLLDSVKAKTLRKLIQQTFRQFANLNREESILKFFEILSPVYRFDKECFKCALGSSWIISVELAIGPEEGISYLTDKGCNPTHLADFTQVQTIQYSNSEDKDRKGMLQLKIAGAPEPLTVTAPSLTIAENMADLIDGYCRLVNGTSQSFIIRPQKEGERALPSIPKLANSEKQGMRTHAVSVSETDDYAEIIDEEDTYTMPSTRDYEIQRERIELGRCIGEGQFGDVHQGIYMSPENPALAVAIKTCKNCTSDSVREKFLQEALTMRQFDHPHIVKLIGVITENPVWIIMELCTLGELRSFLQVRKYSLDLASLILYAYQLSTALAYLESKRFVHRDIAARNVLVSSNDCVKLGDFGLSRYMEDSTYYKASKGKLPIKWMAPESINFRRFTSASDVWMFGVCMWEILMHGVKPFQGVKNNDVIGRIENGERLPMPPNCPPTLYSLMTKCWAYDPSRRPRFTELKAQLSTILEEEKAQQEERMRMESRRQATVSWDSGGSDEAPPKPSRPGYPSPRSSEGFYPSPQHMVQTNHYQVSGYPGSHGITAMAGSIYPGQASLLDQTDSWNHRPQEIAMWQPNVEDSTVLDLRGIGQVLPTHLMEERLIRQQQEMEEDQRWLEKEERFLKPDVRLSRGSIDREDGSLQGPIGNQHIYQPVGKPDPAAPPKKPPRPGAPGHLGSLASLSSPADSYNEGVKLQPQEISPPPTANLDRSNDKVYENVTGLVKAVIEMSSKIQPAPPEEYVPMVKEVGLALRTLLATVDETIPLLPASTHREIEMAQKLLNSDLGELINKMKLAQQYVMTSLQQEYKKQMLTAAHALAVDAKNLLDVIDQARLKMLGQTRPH

The target in series [11] is Protein kinase C alpha type (Homo sapiens, UniProt P17252). Kind of series: Inhibition of PKCalpha.
In series [12] the test system is MDA-MB-231. Kind of series: Cytotoxicity against human MDA231 cells at 50 uM. The series is classed as functional, cell-based.

This note sets out measurements from ChEMBL document CHEMBL1938284, “Synthesis and biological activity of novel organoselenium derivatives targeting multiple kinases and capable of inhibiting cancer progression to metastases” (Eur J Med Chem, 2012).

Activity calls are given as the source filed them. The calls are words filed in the database; no cut-off is given here.

Chain of Tyrosine-protein kinase Yes (Homo sapiens) (P07947 2-543 limits assumed): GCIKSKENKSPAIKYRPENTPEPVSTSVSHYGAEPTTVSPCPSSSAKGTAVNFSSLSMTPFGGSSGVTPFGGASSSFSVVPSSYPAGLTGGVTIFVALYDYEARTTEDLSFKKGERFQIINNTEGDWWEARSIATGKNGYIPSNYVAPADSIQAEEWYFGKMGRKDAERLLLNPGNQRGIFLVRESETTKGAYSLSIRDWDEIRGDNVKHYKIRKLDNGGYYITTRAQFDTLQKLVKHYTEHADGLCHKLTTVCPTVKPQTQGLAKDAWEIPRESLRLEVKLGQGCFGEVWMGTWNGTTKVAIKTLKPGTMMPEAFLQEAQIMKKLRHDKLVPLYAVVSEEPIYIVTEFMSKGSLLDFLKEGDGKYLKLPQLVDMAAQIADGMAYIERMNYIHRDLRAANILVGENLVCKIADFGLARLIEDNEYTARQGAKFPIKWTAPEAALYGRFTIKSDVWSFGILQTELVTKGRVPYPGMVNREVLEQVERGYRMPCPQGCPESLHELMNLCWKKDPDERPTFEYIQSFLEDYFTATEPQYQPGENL
Chain of Tyrosine-protein kinase receptor Tie-1 (Homo sapiens) (P35590 whole entry): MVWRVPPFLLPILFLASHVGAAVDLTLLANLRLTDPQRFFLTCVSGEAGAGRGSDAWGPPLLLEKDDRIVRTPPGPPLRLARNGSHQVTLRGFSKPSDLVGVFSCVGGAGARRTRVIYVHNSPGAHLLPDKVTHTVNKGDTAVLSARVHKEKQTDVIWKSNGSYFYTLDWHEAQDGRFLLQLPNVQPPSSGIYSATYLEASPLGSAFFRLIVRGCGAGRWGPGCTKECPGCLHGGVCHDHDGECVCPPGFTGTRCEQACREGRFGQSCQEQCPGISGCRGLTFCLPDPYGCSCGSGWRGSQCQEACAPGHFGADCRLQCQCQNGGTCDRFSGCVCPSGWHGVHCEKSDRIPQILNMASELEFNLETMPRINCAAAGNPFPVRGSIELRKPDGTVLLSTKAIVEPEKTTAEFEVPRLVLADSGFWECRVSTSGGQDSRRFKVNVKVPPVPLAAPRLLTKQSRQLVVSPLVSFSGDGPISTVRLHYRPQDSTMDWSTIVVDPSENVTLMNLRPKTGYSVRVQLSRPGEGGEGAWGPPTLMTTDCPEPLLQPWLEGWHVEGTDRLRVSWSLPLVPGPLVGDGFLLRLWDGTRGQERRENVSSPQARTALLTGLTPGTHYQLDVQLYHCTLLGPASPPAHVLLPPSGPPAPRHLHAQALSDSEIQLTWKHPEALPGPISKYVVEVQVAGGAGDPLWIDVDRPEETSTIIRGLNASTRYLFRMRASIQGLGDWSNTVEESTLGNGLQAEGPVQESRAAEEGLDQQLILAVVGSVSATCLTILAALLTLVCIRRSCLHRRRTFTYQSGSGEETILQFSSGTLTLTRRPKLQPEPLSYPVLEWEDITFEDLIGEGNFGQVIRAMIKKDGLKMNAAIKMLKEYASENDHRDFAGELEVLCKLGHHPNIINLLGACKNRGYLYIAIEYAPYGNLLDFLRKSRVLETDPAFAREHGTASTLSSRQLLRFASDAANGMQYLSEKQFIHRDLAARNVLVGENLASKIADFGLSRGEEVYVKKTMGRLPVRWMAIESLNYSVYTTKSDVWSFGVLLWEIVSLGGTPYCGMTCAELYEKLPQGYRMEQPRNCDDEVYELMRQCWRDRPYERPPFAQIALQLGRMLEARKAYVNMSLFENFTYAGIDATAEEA
Chain of RAC-alpha serine/threonine-protein kinase (P31749 whole entry): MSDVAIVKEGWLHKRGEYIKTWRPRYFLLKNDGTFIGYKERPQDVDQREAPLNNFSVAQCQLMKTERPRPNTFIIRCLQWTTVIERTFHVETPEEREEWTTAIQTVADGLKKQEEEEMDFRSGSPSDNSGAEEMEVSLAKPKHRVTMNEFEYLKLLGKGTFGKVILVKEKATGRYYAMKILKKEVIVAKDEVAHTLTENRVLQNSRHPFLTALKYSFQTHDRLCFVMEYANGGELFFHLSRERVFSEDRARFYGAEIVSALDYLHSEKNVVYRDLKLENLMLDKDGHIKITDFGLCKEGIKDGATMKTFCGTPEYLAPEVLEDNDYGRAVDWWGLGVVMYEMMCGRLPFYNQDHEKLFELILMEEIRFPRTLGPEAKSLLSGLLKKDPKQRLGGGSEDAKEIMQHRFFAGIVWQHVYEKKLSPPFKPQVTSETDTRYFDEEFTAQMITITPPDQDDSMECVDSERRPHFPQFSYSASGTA

For the molecule `O=c1c2ccccc2[se]n1-c1ccccc1` [EBSELEN], the inhibition entry on Focal adhesion kinase 1 [1], with Cancer cell lines and in the series with MDA-MB-231 [5] was “inactive” throughout. Further, the inhibition in series [2] and in [8] was 0% throughout. Further, the Activity entry in the series with Mus musculus [3] and in the series with Mus musculus [4] was “Non-toxic” in each case. In addition, the “growth inhibition (GI)” value in the series on MDA-MB-231 [6] is “inactive”. The result with MDA-MB-231 [7] was inactive.
Consider `CC(=O)OC[C@H]1O[C@@H](NC(=O)CCCn2[se]c3ccccc3c2=O)[C@H](OC(C)=O)[C@@H](OC(C)=O)[C@@H]1OC(C)=O`, for which the inhibition in [2] and in [8] was 0% in each case. Further, the IC50 (as a rule, the concentration that inhibits the measured activity by half) worked out at 800 nM in series [9], 920 nM at Focal adhesion kinase 1 [10] and 740 nM in series [11].
`CC(=O)OC[C@H]1O[C@@H](O[C@H]2[C@H](OC(C)=O)[C@@H](OC(C)=O)[C@H](n3[se]c4ccccc4c3=O)O[C@@H]2COC(C)=O)[C@H](OC(C)=O)[C@@H](OC(C)=O)[C@H]1OC(C)=O`: the inhibition in [2] and in series [8] was 0% each time. The result in the series on MDA-MB-231 [12] was Active. For the same molecule, the inhibition – broadly, how much of the control response was suppressed – in the series on Cancer cell lines is “Active”. Moreover, the Activity entry with Mus musculus [3] and with Mus musculus [4] was “Non-toxic” throughout. The “growth inhibition (GI)” value in the series with MDA-MB-231 [6] is “Active”.
For the molecule `O=C(CCCn1[se]c2ccccc2c1=O)N[C@@H]1O[C@H](CO)[C@@H](O)[C@H](O)[C@H]1O`, the inhibition in [2] and in series [8] was 0% in each case. The IC50 in series [9] is 880 nM; at Focal adhesion kinase 1 [10] it was 960 nM; in [11], 730 nM.
